Measured values published in ChEMBL document CHEMBL1156686, “Xanthine oxidase-activated prodrugs of thymidine phosphorylase inhibitors” (Eur J Med Chem, 2008).

Substrate: O=c1[nH]c(=O)n([C@H]2C[C@H](O)[C@@H](CO)O2)cc1[N+](=O)[O-]
Experiment: Activity of Escherichia coli thymidine phosphorylase
Outline: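 Recombinant E. coli TP (0.00883 U per 0.2 ml) added to start a continuous spectrophotometric assay. Mix: 0.13 mM 5-nitro-2'-deoxyuridine substrate in 0.1 M potassium phosphate, pH 7.4, 25 °C, read at 355 nm in a microplate. Initial velocity compared with the mean of at least two no-inhibitor controls. Where derived, IC50 used at least five concentrations spanning the value.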

B1: Thymidine phosphorylase (Escherichia coli K-12), P07650 (protein)
chain: MFLAQEIIRKKRDGHALSDEEIRFFINGIRDNTISEGQIAALAMTIFFHDMTMPERVSLTMAMRDSGTVLDWKSLHLNGPIVDKHSTGGVGDVTSLMLGPMVAACGGYIPMISGRGLGHTGGTLDKLESIPGFDIFPDDNRFREIIKDVGVAIIGQTSSLAPADKRFYATRDITATVDSIPLITASILAKKLAEGLDALVMDVKVGSGAFMPTYELSEALAEAIVGVANGAGVRTTALLTDMNQVLASSAGNAVEVREAVQFLTGEYRNPRLFDVTMALCVEMLISGKLAKDDAEARAKLQAVLDNGKAAEVFGRMVAAQKGPTDFVENYAKYLPTAMLTKAVYADTEGFVSEMDTRALGMAVVAMGGGRRQASDTIDYSVGFTDMARLGDQVDGQRPLAVIHAKDENNWQEAAKAVKAAIKLADKAPESTPTVYRRISE
- kcat: 20 s⁻¹
